≈ marks a conversion by molar mass, not a printed value.
Tests used:
MCF-7 cells [1] = test: Apoptosis study, PI staining and flow cytometry; type: cell-based, human; settings: MCF-7, 24 hours, 1 mg/mL
Summary of the method: (§1)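 Cells grown at 37°C, 5% CO2 in DMEM or RPMI 1640 with 10% FBS and penicillin/streptomycin. They were exposed for 24 h to free PTX or the fluorescein-labelled folate–PTX conjugates, added as a 1 mg/mL solution. Cells were then resuspended in binding buffer, stained with propidium iodide, and analysed at once by flow cytometry. The PI-positive late apoptotic/necrotic quadrant (Q4) was scored.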

[2] = test system: MDA-MB-231, MCF-7, and A549 cancer cells; test: Cell viability; type: cell-based, human
Summary of the method: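 MTT assay. Cells were plated at 5×10^3 per well and exposed for 48 h to PTX or the conjugates (theoretical PTX content 45.93% and 47.71%) at […]–1 μg/mL, equal to 0.01435–0.4771 μg/mL conjugated PTX. Each drug was tested in six wells. MTT (5 mg/mL stock) was then added and absorbance read at 490 nm.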

A549 tumors = test: In vivo antitumor activity; design: species or system nude mice; settings: for tumor growth inhibition rate: 5 mg/kg i.v. every 3 days, five injections
Summary of the method: (§2)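 Tumor cells implanted in the upper right axillary fossa of nude mice; treatment began when tumors reached 0.2–0.5 cm diameter. Mice were randomized to four groups (n=5): PBS pH 7.4 control, free paclitaxel, or test conjugates, each at 5 mg/kg in 0.2 mL. Dosing was by tail vein every 3 days, five injections over 15 days. Tumor volume and body weight were recorded daily; values are mean ± SD.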

MDA-MB-231 cells [3] = test: Apoptosis study, PI staining and flow cytometry; type: cell-based, human; settings: MDA-MB-231, 24 hours, 1 mg/mL
Summary of the method: as §1

A549 cells [4] = test: Apoptosis study, PI staining and flow cytometry; type: cell-based, human; settings: A549, 24 hours, 1 mg/mL
Summary of the method: as §1

Acute toxicity = settings: both, Kunming, mouse, in vivo, iv
normal (Kunming) mice = test: Acute toxicity; settings: tail vein, mice
MCF-7 tumors = test: In vivo antitumor activity; design: species or system nude mice; settings: MCF-7-bearing mice; for tumor growth inhibition rate: 5 mg/kg i.v. every 3 days, five injections
Summary of the method: as §2

MCF-7 cells [5] = test: Cellular uptake by flow cytometry; type: cell-based, human; settings: MCF-7, 1 mg/mL, 8 hours
Summary of the method: (§3)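 Cells were seeded at 5×10^5 per well in culture medium (37°C, 5% CO2) and left overnight. They were then given 1 mg/mL solution of the FITC- or 5-aminofluorescein-labelled folate–PTX conjugates and incubated 8 h at 37°C. Cells were resuspended in PBS and immediately analysed by flow cytometry for percentage of fluorescent cells.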

[6] = PTX loading by HPLC standard curve; type: physicochemical; settings: HPLC peak area versus PTX content, n=5
Summary of the method: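 PTX content of the conjugate was calculated theoretically and checked against an HPLC standard curve of peak area versus PTX content, with standards in anhydrous ethyl alcohol.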

Aqueous solubility = type: physicochemical; settings: water, room temperature (25°C), n=4
HEK293 cells = test: Cellular uptake by flow cytometry; type: cell-based, human; settings: HEK293 normal cells, 1 mg/mL, 8 hours
Summary of the method: as §3

[7] = Release of free PTX in human plasma, HPLC; type: in vitro ADME; settings: 37°C, 4 hours
Summary of the method: (§4)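 Test conjugate was dissolved at 5 mg per 2.5 mL in PBS pH 7.4 or human plasma and held at 37°C for up to 12 hours. Aliquots were drawn at set times and free PTX was extracted into ethyl acetate. Free PTX was quantified by reverse-phase C18 HPLC at 1 mL per minute and 30°C, with UV detection at 227 nm.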

MDA-MB-231 cells [8] = test: Cellular uptake by flow cytometry; type: cell-based, human; settings: MDA-MB-231, 1 mg/mL, 8 hours
Summary of the method: as §3

A549 cells [9] = test: Cellular uptake by flow cytometry; type: cell-based, human; settings: A549, 1 mg/mL, 8 hours
Summary of the method: as §3

[10] = test system: tumor cell lines (MDA-MB-231, MCF-7, A549); test: Cellular uptake by flow cytometry, tumor groups together; type: cell-based, human; settings: range over the three tumor cell lines
Summary of the method: as §3

[11] = Release of free PTX in PBS; type: physicochemical; settings: PBS pH 7.4, 37°C, 4 hours
Summary of the method: as §4

Row | Compound | late apoptosis/necrotic value (Q4) (MCF-7 cells [1]) | decrease of body weight, of original weight (A549 tumors; A549-bearing mice) | tumor growth inhibition rate (A549 tumors; A549-bearing mice) | late apoptosis/necrotic value (Q4) (MDA-MB-231 cells [3]) | late apoptosis/necrotic value (Q4) (A549 cells [4]) | tumor growth inhibition rate (MCF-7 tumors) | cell uptake rate (MCF-7 cells [5]) | PTX loading [6] | cell uptake rate (HEK293 cells) | cell uptake rate (MDA-MB-231 cells [8]) | cell uptake rate (A549 cells [9]) | percentage cell uptake in the tumor groups [10] | free PTX released [11] | also measured
1 | CC(=O)O[C@H]1C(=O)[C@@]2(C)[C@H]([C@H](OC(=O)c3ccccc3)[C@]3(O)C[C@H](OC(=O)[C@H](O)[C@@H](NC(=O)c4ccccc4)c4ccccc4)C(C)=C1C3(C)C)[C@]1(OC(C)=O)CO[C@@H]1C[C@@H]2O [PTX, Paclitaxel, reference compound] | 19.9% | about 25.34% | 35.23% | 25.8% | 14.6% | about 38.16% |  |  |  |  |  |  |  | inhibition ratio (of total cells) ([2]; MTT, 48 hours, three tumor cell lines, maximum reached): ≤ 62.4%; decrease of body weight (A549 tumors; A549-bearing mice): 3.92 g; LD50 at 14 days (Acute toxicity): 25.48 ± 0.17 mg/kg; survival rate (normal (Kunming) mice; 15 mg/kg): 90%; survival rate (normal (Kunming) mice; 45 mg/kg): 0%; body weight loss (MCF-7 tumors; end of treatment): 3.88 g; body weight loss, of original body weight (MCF-7 tumors; end of treatment): approximately 20%
2 | CC(=O)O[C@H]1C(=O)[C@@]2(C)[C@H]([C@H](OC(=O)c3ccccc3)[C@]3(O)C[C@H](OC(=O)[C@H](OC(=O)[C@H](CCC(=O)Nc4ccc5c(c4)C(=O)OC54c5ccc(O)cc5Oc5cc(O)ccc54)NC(=O)CC[C@H](NC(=O)c4ccc(NCc5cnc6nc(N)[nH]c(=O)c6n5)cc4)C(=O)O)[C@@H](NC(=O)c4ccccc4)c4ccccc4)C(C)=C1C3(C)C)[C@]1(OC(C)=O)CO[C@@H]1C[C@@H]2O [FA-5AF-Glu-PTX, folic acid-5-aminofluorescein-glutamic-paclitaxel] | 27.9% | about 2% |  | 34.1% | 16.3% |  | 75.1% | 32.19%±0.35% | 1.9% | 85.9% | 59.0% | 59.01%–85.93% | 23.3% | solubility (Aqueous solubility): 6410 ± 180 µg/mL (≈ 3.69 mM); free PTX released [7]: 54.84%; inhibition rate relative to free PTX (A549 tumors; A549 tumor): ~1.3 times; body weight change during treatment (MCF-7 tumors): gradual increase
3 | folic acid-fluorescein-5(6)-isothiocyanate-arginine-paclitaxel [FA-FITC-Arg-PTX] | 26.7% |  | 48.65% | 36.5% | 16.8% | 57.63% | 78.1% | 38.70%±0.49% | 2.1% | 89.6% | 63.2% | 63.22%–89.63% | 25.8% | cell viability ([2]; tumor cells, high doses): approximately 20%
